Assay outcomes as filed in PubChem.
Hits are enriched below; roughly 2.1% of the tested compounds scored in any of these assays.
IMP-1 inhibitor – blocks Pseudomonas aeruginosa IMP-1 metallo-beta-lactamase. purified IMP-1, nitrocefin hydrolysis, epi-absorbance fluorescence. inhibition, % at 5.6 µM. 0.45% of 290,000 active;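 active = inhibition above the mean plus 3 SD of all compounds in the same screening run, cut at about 4.5% in these data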;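 also: 0% = IMP-1 with DMSO and 100% = DMSO wells lacking enzyme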
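System: purified IMP-1 / Input: IMP-1 dispensed at 0.2 nM / Medium: 50 mM HEPES pH 7.1, 50 µM ZnSO4, 0.05% Brij 35 / Timing: 15 min enzyme–compound preincubation, then 25 min nitrocefin reaction, 25 °C / Technique: plate fluorescence quenching by hydrolysis product, ex 480/em 530 nm / Repeats: singlicate testing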
zfTRPN1 agonist – zebrafish TRPN1 (NompC) channel agonism. 0.18% of 220,000 active. HEK293 zebrafish TRPN1-YFP, Fluo-8 calcium fluorescence; 100% = response to 87 µM carbachol. AID 1424. activation, % at 3 µM;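 active = activation above its plate's cutoff, the mean activation of test wells on that plate plus 3 SD, cut at about 19% in these data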;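 also: 0% = DMSO alone and 100% = 87 µM carbachol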
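Material: zebrafish TRPN1-YFP in HEK293 cells. Doses: one dose of 3 µM, 0.3% DMSO. Incubation: dye 1 h 37 °C plus 30 min RT. Measured by: intracellular calcium fluorescence with Fluo-8.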
TRPML3 agonist – activates the human TRPML3 channel; HEK293 TRPML3-YFP, Fluo-8 calcium fluorescence; 100% = the carbachol control signal; 0.29% of 220,000 active; activation, % at 3 µM; Q8TDD5;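 active = activation above its plate's cutoff, the mean activation of the plate's test wells plus 3 SD, cut at about 12% in these data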;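 also: 0% = DMSO only wells and 100% = carbachol wells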
Target sequence (Q8TDD5 whole entry, looked up): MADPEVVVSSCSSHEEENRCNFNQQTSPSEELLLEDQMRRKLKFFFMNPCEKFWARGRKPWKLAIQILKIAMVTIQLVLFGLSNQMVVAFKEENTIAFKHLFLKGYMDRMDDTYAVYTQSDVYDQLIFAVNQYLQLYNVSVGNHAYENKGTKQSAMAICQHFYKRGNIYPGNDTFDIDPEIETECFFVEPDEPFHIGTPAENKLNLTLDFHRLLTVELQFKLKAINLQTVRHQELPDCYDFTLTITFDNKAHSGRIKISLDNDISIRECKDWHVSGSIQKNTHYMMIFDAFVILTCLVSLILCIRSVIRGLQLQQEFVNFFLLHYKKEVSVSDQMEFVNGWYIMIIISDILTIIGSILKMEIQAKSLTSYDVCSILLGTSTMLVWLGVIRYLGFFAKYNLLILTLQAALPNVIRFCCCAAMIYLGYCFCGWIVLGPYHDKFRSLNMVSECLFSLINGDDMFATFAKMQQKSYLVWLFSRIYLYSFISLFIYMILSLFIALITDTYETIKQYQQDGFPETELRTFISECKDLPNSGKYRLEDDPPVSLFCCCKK
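system = HEK293 cells stably carrying human TRPML3-YFP | doses = one concentration, 3 µM nominal, 0.3% DMSO | timing = dye loading 1 h 37 °C then 30 min ambient, 125 s read | detection = Fluo-8 calcium dye fluorescence, ex 470-495, em 515-575 nm | benchmarks = high control carbachol 87 µM, low control DMSO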
CRFBP-R2 block – CRF-BP/CRF-R2 complex antagonism | AID 588475 | 0.59% of 350,000 active | inhibition, % at 11.8 µM | HEK293 CRF-R2/CRF-BP, CRF-induced calcium fluorescence;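 active = inhibition of the ligand-induced calcium signal above about 50% at the single tested concentration, limit read from the data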
VIM-2 inh – blocks Pseudomonas aeruginosa VIM-2 metallo-beta-lactamase. purified VIM-2, nitrocefin hydrolysis, epi-absorbance fluorescence. inhibition, % at 5.6 µM. 0.89% of 290,000 active. AID 1527;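 active = inhibition above the mean of all tested compounds plus 3 SD, cutoff set per screening run, cut at about 7.5% in these data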;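 also: red hydrolysis product quenches plate fluorescence so inhibitors raise well fluorescence; 0% = enzyme with DMSO and 100% = DMSO without enzyme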
CRFR2-BP ag – CRF-BP/CRF-R2 complex agonism; HEK293 CRF-R2/CRF-BP, calcium dye fluorescence (FLIPR); percent of saturating CRF peptide response; activation, % at 13.2 µM; 0.46% of 350,000 active;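 active = activation of at least 50%, plus an integration ratio under a set limit after plate pattern correction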;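 also: plate controls were neutral control wells without compound for no effect and CRF at EC100 for full effect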
Starred values were filed as active, the others as inactive.

What do the screens show for `CCN1C(=O)C(=O)N(Cc2ccc(OC)c(F)c2)C1=O`?
IMP-1 inhibitor: -5; CRFBP-R2 block: 84*; VIM-2 inh: -1; CRFR2-BP ag: 0

How did Cc1ccc(-c2nn3nnnc3c3ccccc23)cc1C do in these assays?
IMP-1 inhibitor: 0; zfTRPN1 agonist: -1; TRPML3 agonist: 0; CRFBP-R2 block: -23; VIM-2 inh: 0; CRFR2-BP ag: -1

What do the screens show for `CCOc1ccccc1N1CCN(C(=O)C2CSC3(C)CCC(=O)N23)CC1` (centres undefined)?
CRFBP-R2 block: 72*; CRFR2-BP ag: -1

Results for Cc1ccc(S(=O)(=O)N2CCSCCSCCSCCSCC2)cc1 ?
CRFBP-R2 block: -19; CRFR2-BP ag: 7

Results for Cc1ccc(S(=O)(=O)N2CCN(c3ncnc4scc(-c5ccccc5)c34)CC2)cc1 ?
CRFBP-R2 block: -103; CRFR2-BP ag: 127*

How did Cc1cc(Cl)ccc1OCC(=O)OCC(=O)N(CC(C)C)c1c(N)n(Cc2ccccc2)c(=O)[nH]c1=O do in these assays?
CRFBP-R2 block: -3; CRFR2-BP ag: 0

What do the screens show for `COc1cccc(NC(=O)c2cccc(S(=O)(=O)N3CCN(Cc4ccccc4)CC3)c2)c1`?
CRFBP-R2 block: 3; CRFR2-BP ag: 4

How did CN(C)c1ccc(/C=C2\SC(=S)N(Nc3ncc(C(F)(F)F)cc3Cl)C2=O)cc1 do in these assays?
IMP-1 inhibitor: -1; zfTRPN1 agonist: 14; TRPML3 agonist: 8; CRFBP-R2 block: -147; VIM-2 inh: 1; CRFR2-BP ag: 159*

What do the screens show for `Cc1c(C(=O)N2CCc3ccccc32)oc2ccccc12`?
IMP-1 inhibitor: -3; zfTRPN1 agonist: -1; TRPML3 agonist: -1; CRFBP-R2 block: 14; VIM-2 inh: 4; CRFR2-BP ag: 0

How did CCc1nn(C(C)C(=O)N2CCN(c3ccc(OC)cc3)CC2)c(=O)c2cc3occc3n12 (centres undefined) do in these assays?
IMP-1 inhibitor: -2; CRFBP-R2 block: 14; VIM-2 inh: 1; CRFR2-BP ag: 0

How did O=C(Nc1ccc(Cl)cc1C(=O)Nc1ccncc1)c1ccco1 do in these assays?
IMP-1 inhibitor: -3; zfTRPN1 agonist: 2; TRPML3 agonist: 0; CRFBP-R2 block: -20; VIM-2 inh: 8.2*; CRFR2-BP ag: 0

Results for COC(=O)c1c(C)[nH]c(O)c1C=Nc1ccc(Oc2ccccc2)cc1 ?
IMP-1 inhibitor: 0; zfTRPN1 agonist: 0; TRPML3 agonist: 0; CRFBP-R2 block: -83; VIM-2 inh: 3; CRFR2-BP ag: 59*

Results for CC(=O)NN1C(=O)c2ccc(Oc3cccc([N+](=O)[O-])c3)cc2C1=O ?
IMP-1 inhibitor: 6.0*; zfTRPN1 agonist: 0; TRPML3 agonist: 1; CRFBP-R2 block: 10; VIM-2 inh: 6; CRFR2-BP ag: -1

Results for CCOC(=O)C1Nc2ccc(C(=O)O)cc2C2C=CCC12 (centres undefined) ?
IMP-1 inhibitor: 35*; CRFBP-R2 block: -16; VIM-2 inh: -1; CRFR2-BP ag: 7

Results for COCCC(=O)N1CCC(Oc2ccc(C(=O)N3CCCC(OC)C3)cc2)CC1 (centres undefined) ?
IMP-1 inhibitor: -1; CRFBP-R2 block: 12; VIM-2 inh: -2; CRFR2-BP ag: 2

Results for COc1cccc(C2/C(=C(/O)c3ccccc3)C(=O)C(=O)N2Cc2ccco2)c1 (centres undefined) ?
IMP-1 inhibitor: -3; zfTRPN1 agonist: 0; TRPML3 agonist: 1; CRFBP-R2 block: 24; VIM-2 inh: 0; CRFR2-BP ag: 0

How did CN1C(=O)[C@H]2[C@@H](c3ccc(C(F)(F)F)cc3)N[C@]3(CCCN(Cc4ccc(Cl)cc4)C3=O)[C@H]2C1=O do in these assays?
CRFBP-R2 block: -7; CRFR2-BP ag: 0

What do the screens show for `CCC1NC(=O)c2cc3ccccc3cc2-n2c1nc1ccc(F)cc1c2=O` (centres undefined)?
CRFBP-R2 block: -4; CRFR2-BP ag: 2

Results for c1ccc2c(c1)CCN2CCN1CCc2ccccc21 ?
IMP-1 inhibitor: 0; zfTRPN1 agonist: -1; TRPML3 agonist: 1; CRFBP-R2 block: 1; VIM-2 inh: -1; CRFR2-BP ag: 1

Results for CCOc1cc(N2CCOCC2)c(OCC)cc1NC(=O)c1cccc(S(=O)(=O)N2CCOCC2)c1 ?
CRFBP-R2 block: 3; CRFR2-BP ag: -3

How did C=CCC1=C/C(=C\c2c(N)n3nc(CC(=O)N4CCCC4)sc3nc2=O)C=C(OC)C1=O do in these assays?
IMP-1 inhibitor: 2; CRFBP-R2 block: -106; VIM-2 inh: 2; CRFR2-BP ag: 71*

Results for O=C(COc1ccc2c3c(c(=O)oc2c1)CCC3)N1CCCC1 ?
IMP-1 inhibitor: -3; CRFBP-R2 block: 0; VIM-2 inh: 9.8*; CRFR2-BP ag: -1

Results for Clc1nssc1=Nc1ccc(Br)cc1 ?
IMP-1 inhibitor: -4; zfTRPN1 agonist: 1; TRPML3 agonist: 4; CRFBP-R2 block: 29; VIM-2 inh: -2; CRFR2-BP ag: 107*

Results for O=C(O)c1cccc(-c2ccc(/C=N/n3cnnc3)o2)c1 ?
IMP-1 inhibitor: -3; CRFBP-R2 block: 16; VIM-2 inh: 11*; CRFR2-BP ag: -2

Results for CN(C)S(=O)(=O)c1cccc(NC(=S)N/N=C/c2ccco2)c1 ?
IMP-1 inhibitor: -3; zfTRPN1 agonist: 3; TRPML3 agonist: 1; CRFBP-R2 block: 4; VIM-2 inh: 1; CRFR2-BP ag: -1

What do the screens show for `Cc1c(C(=O)Nc2ccccc2)sc2ncn(CC(=O)N3CCCCC3)c(=O)c12`?
IMP-1 inhibitor: -5; CRFBP-R2 block: -6; VIM-2 inh: -2; CRFR2-BP ag: 1

How did S=C(Nc1ccc2c(c1)OCO2)Nc1ccccc1Cl do in these assays?
IMP-1 inhibitor: -1; zfTRPN1 agonist: 0; TRPML3 agonist: 0; CRFBP-R2 block: 76*; VIM-2 inh: -1; CRFR2-BP ag: 1

How did CCn1nc(C)cc1-c1nnc(Sc2ncc([N+](=O)[O-])s2)n1C do in these assays?
IMP-1 inhibitor: -4; CRFBP-R2 block: 97*; VIM-2 inh: -2; CRFR2-BP ag: -1

Results for O=C1c2ccccc2C(=O)N1C1CCCCC1 ?
IMP-1 inhibitor: -1; CRFBP-R2 block: 11; VIM-2 inh: 0; CRFR2-BP ag: -5
